{"source": "paper PMC7669743", "about": "(Inorganic chemistry, 2020)", "key": {"[1]": {"settings": "cited from earlier work"}, "[2]": {"experiment": "Solubility in high ionic strength aqueous media", "type": "physicochemical", "settings": "for solubility in high ionic strength aqueous media: fully soluble; for solubility in aqueous media relative to the dmb analogs: high ionic strength aqueous media, in words"}, "[3]": {"tested_on": "SK-MEL-28 malignant melanoma cells", "experiment": "Dark cytotoxicity and photocytotoxicity in normoxia", "type": "cell-based, human"}, "[4]": {"tested_on": "SK-MEL-28 cells", "experiment": "Dark cytotoxicity and photocytotoxicity in hypoxia", "type": "cell-based, human", "settings": "for EC50: read-out: dark EC50 in hypoxia, hypoxia 1% O2, dark", "summary_of_the_method": "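SK-MEL-28 melanoma cells, 10,000 per well, pre-incubated 2–3 h at 1% O2 (5% CO2, 37 °C). Dosed 1 nM–300 μM, held 21–26 h at 1% O2, then film-sealed and given dark or light treatment. Cells returned to normoxia for 2 days, then resazurin (~60 μM final) for 4 h. EC50 came from zero-bottom log-logistic fits, PI as dark/light EC50.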"}, "[5]": {"experiment": "Lipophilicity", "type": "physicochemical", "settings": "pH 7.4, phosphate buffer / 1-octanol, chloride salts", "summary_of_the_method": "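Modified shake-flask method. 10 mM saline-free phosphate buffer (pH 7.4) and 1-octanol were mutually pre-saturated at 1:4 by shaking at 230 rpm for 24 h (~20 °C). Chloride salts at 50 μM in saturated octanol plus saturated buffer (1:1) were shaken 200 times and centrifuged (~10,000 × g, 2 min). Each phase was read by absorbance at its longest-wavelength maximum (400–600 nm) against a standard curve. Log D is the log of the octanol/buffer concentration ratio.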"}, "[6]": {"settings": "cited from earlier work", "remark": "listed apart in the source"}, "[7]": {"experiment": "Singlet oxygen sensitization quantum yield", "type": "physicochemical", "settings": "acetonitrile", "summary_of_the_method": "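PF6- salts were used at 5–20 μM in acetonitrile distilled over calcium hydride, air-saturated. The 1O2 phosphorescence band (~1276 nm) was integrated using NIR PMT detection. Quantum yield was calculated by relative actinometry against [Ru(bpy)3]2+ (Φ = 0.56, aerated MeCN), using emission integrals and absorbance at the excitation wavelength. The refractive-index ratio was 1 because both solutions were in acetonitrile.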"}, "[8]": {"tested_on": "female C57BL/6J mice", "experiment": "Maximum tolerated dose", "settings": "intraperitoneal, doses 25–200 mg kg^−1, 2-week observation"}, "[9]": {"tested_on": "amelanotic SK-MEL-28 human cells", "experiment": "Fluence dependence of photocytotoxicity in normoxia", "type": "cell-based"}, "[10]": {"settings": "read-out: dark EC50, dark (sham) treatment, SK-MEL-28"}, "[11]": {"settings": "read-out: light EC50, visible light, visible 400–700 nm, 100 J cm^−2, ~20 mW cm^−2"}}, "note": "Like-named read-outs stand apart in the source and are kept apart here. Marks after values point to notes of the source that are not given here."}
{"compound": "[Ru+2].c1ccc(-c2ccccn2)nc1.c1ccc(-c2ccccn2)nc1.c1ccc(-c2ccccn2)nc1", "note": "[[Ru(bpy)3]^2+]", "values": [{"measurement": "singlet oxygen quantum yield ΦΔ of the standard", "setting": "[1]; aerated MeCN", "result": 0.56}]}
{"compound": "[Os(dmb)2(IP-3T)]Cl2 [2–3T]", "values": [{"measurement": "solubility in high ionic strength aqueous media", "setting": "[2]", "result": "≥ 1200", "unit": "µM"}]}
{"compound": "[Os(dmb)3](Cl)2 [[Os(dmb)3]^2+, reference compound]", "values": [{"measurement": "EC50", "setting": "[3]; [10]", "result": "> 100", "unit": "µM"}]}
{"compound": "[Os(bpy)2(IP-2T)]Cl2 [1–2T]", "values": [{"measurement": "EC50", "setting": "[3]; [10]", "result": 42.2, "unit": "µM"}, {"measurement": "EC50", "setting": "[4]", "result": 76.9, "unit": "µM"}]}
{"compound": "[Os(bpy)2(IP-3T)]Cl2 [1–3T]", "values": [{"measurement": "EC50", "setting": "[3]; [10]", "result": 45.8, "unit": "µM"}, {"measurement": "EC50", "setting": "[4]", "result": 71.9, "unit": "µM"}, {"measurement": "log Do/w", "setting": "[5]", "result": "amphiphilic"}, {"measurement": "solubility in aqueous media relative to the dmb analogs", "setting": "[2]", "result": "less soluble"}]}
{"compound": "[Os(phen)2(IP-4T)]Cl2", "values": [{"measurement": "PIvis in hypoxia", "setting": "[6]; hypoxia, visible light", "result": 90}]}
{"compound": "[Os(dmb)2(IP-4T)]Cl2 [2–4T]", "values": [{"measurement": "EC50", "setting": "[3]; [11]", "result": 0.071, "unit": "µM"}, {"measurement": "PIgreen in hypoxia", "setting": "[4]; hypoxia 1% O2, green light", "result": 15}, {"measurement": "solubility in high ionic strength aqueous media", "setting": "[2]", "result": "≥ 1200", "unit": "µM"}, {"measurement": "singlet oxygen quantum yield ΦΔ", "setting": "[7]", "result": 56, "unit": "%"}, {"measurement": "maximum tolerated dose (MTD)", "setting": "[8]", "result": "≥ 200", "unit": "mg/kg"}]}
{"compound": "Cc1cccc(-c2cccc(C)n2)n1.Cc1cccc(-c2cccc(C)n2)n1.[Cl-].[Cl-].[Ru+2].c1ccc2c(-c3nc4c5cccnc5c5ncccc5c4[nH]3)cccc2c1", "note": "[[Ru(6,6′-dmb)2(1-NIP)]Cl2]", "values": [{"measurement": "PI (PIvis) in hypoxia", "setting": "[6]; 1% O2, visible light", "result": 15}]}
{"compound": "[Os(bpy)2(IP-4T)]Cl2 [1–4T]", "values": [{"measurement": "phototherapeutic index PIgreen", "setting": "[3]; green 523 nm, ratio of dark to light EC50", "result": 6700}, {"measurement": "EC50", "setting": "[3]; [10]", "result": 71.9, "unit": "µM"}, {"measurement": "EC50", "setting": "[3]; read-out: light EC50, green light, green 523 nm, 100 J cm^−2", "result": "~0.01", "unit": "µM"}, {"measurement": "EC50", "setting": "[3]; read-out: light EC50, red light, red 633 nm, 100 J cm^−2", "result": "~0.01", "unit": "µM"}, {"measurement": "EC50", "setting": "[3]; [11]", "result": 0.00131, "unit": "µM"}, {"measurement": "phototherapeutic index PIvis", "setting": "[3]; visible light, ratio of dark to light EC50", "result": "55,000"}, {"measurement": "phototherapeutic index (PI) in hypoxia", "setting": "[4]; hypoxia 1% O2, across the three light conditions", "result": "~70"}, {"measurement": "EC50", "setting": "[4]", "result": 55.3, "unit": "µM"}, {"measurement": "fold improvement over 2–4T", "setting": "[9]; PDT dose product EC50, normoxia", "result": "≥ 5", "unit": "fold"}, {"measurement": "photocytotoxic activity at the lowest tested fluence", "setting": "[9]; normoxia, 10 J cm^−2, both wavelengths (523 and 633 nm)", "result": "Submicromolar"}, {"measurement": "solubility in aqueous media relative to the dmb analogs", "setting": "[2]", "result": "less soluble"}, {"measurement": "singlet oxygen quantum yield ΦΔ", "setting": "[7]", "result": 70, "unit": "%"}, {"measurement": "maximum tolerated dose (MTD)", "setting": "[8]", "result": "≥ 200", "unit": "mg/kg"}]}
{"compound": "[Os+2].c1ccc(-c2ccccn2)nc1.c1ccc(-c2ccccn2)nc1.c1ccc(-c2ccccn2)nc1", "note": "[[Os(bpy)3]^2+, [Os(bpy)3]Cl2, reference compound]", "values": [{"measurement": "EC50", "setting": "[3]; [10]", "result": "> 100", "unit": "µM"}, {"measurement": "singlet oxygen quantum yield ΦΔ", "setting": "[1]; acetonitrile, room temperature, excitation 479 nm, literature value ref 83", "result": "0.22 (479)^a"}]}
